Experiment [1] concerns Rattus norvegicus. Nature of the experiment: The percent fall in systolic blood pressure at 1.5 / 4 h after peroral administration of 50 mg/kg in DOCA/saline hypertensive rats at 2 hr. The settings on record: route oral. Format: functional, Artery.
Experiment [2] relates to Rattus norvegicus. Briefly: The percent fall in systolic blood pressure at 1.5 / 4 hr after peroral administration of 50 mg/kg in DOCA/saline hypertensive rats at 6 hr. The class given is functional, Artery. Particulars: route oral.
Experiment [3] relates to Rattus norvegicus. Briefly: The percent fall in systolic blood pressure at 1.5 / 4 hr after peroral administration of 25 mg/kg in DOCA/saline hypertensive rats at 6 hr. The settings on record: route oral. The class given is functional, Artery. An outline of the steps: (§1)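 DOCA/saline hypertensive rats, four per group, dosed orally at 50, 25 or 10 mg/kg. Mean starting systolic pressure was recorded for each group. Systolic pressure was then read 2, 6 and 24 h after dosing and reported as percentage fall from the starting value.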

For experiment [4], the system named is Rattus norvegicus. Briefly: The percent fall in systolic blood pressure at 1.5 / 4 hr after peroral administration of 25 mg/kg in DOCA/saline hypertensive rats at 2 hr. The class given is functional, Artery. The settings on record: route oral. An outline of the steps: as §1
Experiment [5] relates to Rattus norvegicus. Nature of the experiment: The percent fall in systolic blood pressure at 1.5 / 4 hr after peroral administration of 10 mg/kg in DOCA/saline hypertensive rats at 24 hr; Non significant, p>0.05. Format: functional, organism-based. Details: dose 10 mg/kg. The settings on record: Artery, at 10 mg/kg. Put shortly: as §1
In experiment [6] the test system is Rattus norvegicus. Nature of the experiment: Starting systolic blood pressure at dose of 25 mg/kg. The class given is functional, Artery. An outline of the steps:
as §1

The test system of experiment [7] is Rattus norvegicus. Briefly: The percent fall in systolic blood pressure at 1.5 / 4 hr after peroral administration of 10 mg/kg in DOCA/saline hypertensive rats at 6 hr. The settings on record: route oral. Format: functional, Artery. An outline of the steps:
as §1

Experiment [8] relates to Rattus norvegicus. Briefly: The percent fall in systolic blood pressure at 1.5 / 4 hr after peroral administration of 25 mg/kg in DOCA/saline hypertensive rats at 24 hr; Non significant, p>0.05. The class given is functional, organism-based. On the set-up: dose 25 mg/kg. Particulars: Artery, at 25 mg/kg.
Experiment [9] deals with Rattus norvegicus. Briefly: The percent fall in systolic blood pressure at 1.5 / 4 hr after peroral administration of 50 mg/kg in DOCA/saline hypertensive rats at 24 hr; Non significant. Format: functional, organism-based. Details: dose 50 mg/kg. Particulars: Artery, at 50 mg/kg.
The subject of experiment [10] is Rattus norvegicus. Nature of the experiment: Starting systolic blood pressure at dose of 10 mg/kg. The class given is functional, Artery. An outline of the steps: as §1
Experiment [11] concerns Rattus norvegicus. Nature of the experiment: The percent fall in systolic blood pressure at 1.5 / 4 hr after peroral administration of 10 mg/kg in DOCA/saline hypertensive rats at 2 hr. Format: functional, Artery. Particulars: route oral. An outline of the steps:
as §1

Experiment [12] deals with Rattus norvegicus. Nature of the experiment: Starting systolic blood pressure at dose of 50 mg/kg in rat. The class given is functional, Artery. Put shortly:
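Mean systolic blood pressure before dosing for each group of four DOCA/saline hypertensive rats given 50 mg/kg orally. It indicates how far hypertension was established.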

For experiment [13], the system named is Rattus norvegicus. Briefly: The percent fall in systolic blood pressure at 1.5 / 4 hr after peroral administration of 40 mg/kg in conscious renal hypertensive rats (RHR). The class given is functional, Artery. Particulars: route oral. An outline of the steps:
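Conscious renal hypertensive rats, four per group, dosed orally. Starting systolic pressures were 160–200 mmHg. Percentage fall in systolic pressure was taken at 1.5 and/or 4 h after dosing. Falls under 10% were scored as ±.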

The test system of experiment [14] is Rattus norvegicus. Briefly: The percent fall in systolic blood pressure at 1.5 / 4 hr after peroral administration of 50 mg/kg in DOCA/saline hypertensive rats at 2 hr; Non significant. The class given is functional, organism-based. Details: dose 50 mg/kg. Particulars: Artery, at 50 mg/kg.
In experiment [15] the test system is Rattus norvegicus. Nature of the experiment: The percent fall in systolic blood pressure at 1.5 / 4 hr after peroral administration of 25 mg/kg in DOCA/saline hypertensive rats at 24 hr. The settings on record: route oral. The class given is functional, Artery. An outline of the steps: as §1
For experiment [16], the system named is Rattus norvegicus. Nature of the experiment: The percent fall in systolic blood pressure at 1.5 / 4 hr after peroral administration of 50 mg/kg in DOCA/saline hypertensive rats at 24 hr. Format: functional, Artery. Particulars: route oral. An outline of the steps: as §1
In experiment [17] the test system is Rattus norvegicus. Nature of the experiment: The percent fall in systolic blood pressure after peroral administration of 50 mg/kg in DOCA/saline hypertensive rats at 24 hr. Particulars: route oral.
For experiment [18], the system named is Rattus norvegicus. Briefly: The percent fall in systolic blood pressure at 1.5 / 4 hr after peroral administration of 10 mg/kg in DOCA/saline hypertensive rats at 6 h; Non significant, p>0.05. Details: dose 10 mg/kg. Format: functional, organism-based. Particulars: Artery, at 10 mg/kg. An outline of the steps:
as §1

Experiment [19] concerns Rattus norvegicus. Nature of the experiment: Percent fall in systolic blood pressure at 1.5 / 4 hr after peroral administration of 50 mg/kg in DOCA/saline hypertensive rats at 6 h; Non significant. The class given is functional, organism-based. The settings on record: Artery, at 50 mg/kg. Details: dose 50 mg/kg.
Experiment [20] has as its system Rattus norvegicus. Nature of the experiment: The percent fall in systolic blood pressure at 1.5 / 4 hr after peroral administration of 10 mg/kg in DOCA/saline hypertensive rats at 24 hr; Non significant. Details: dose 10 mg/kg. The class given is functional, organism-based. Particulars: Artery, at 10 mg/kg.

Molecules are shown by their SMILES. Activity calls are given as the source filed them. No cut-off for these calls is given here.

In the case of `O=C(NC(=O)C1CCCCC1)NC1CCN(CCc2c[nH]c3ccccc23)CC1`, the Fall in experiment [1] was 48%; in experiment [2] it was 52%; in experiment [3], 54%; in experiment [4], 54%; in experiment [5], “Non significant, p>0.05”; in experiment [7], 27%. The Fall entry in [8] was “Not significant”; in experiment [9], “Not significant”; in [11], 30%. In addition, the results for the SP in experiment [6], in [10] and in [12] were 181 mmHg, 170 mmHg and 173 mmHg, respectively.
As for `COc1ccc(NC(=O)NC2CCN(CCCC(=O)c3ccccc3)CC2)cc1`, the Activity in [13] was less than 10.
For `CCCCNC(=O)NC1CCN(CCc2c[nH]c3ccccc23)CC1`, the Fall in experiment [2] was 29%; in [9], “Not significant”; in [14] it was “Not significant”. The molecule further registered an SP in experiment [12] of 172 mmHg.
As for `CN(C(=O)Nc1ccccc1)C1CCN(CCc2c[nH]c3ccccc23)CC1`, the Fall in experiment [1] (50 mg/kg) amounted to 54%; in experiment [2] (50 mg/kg) it was 52%; in experiment [3], 38%; in experiment [4], 44%; in experiment [15] it was 20%; in experiment [16], 26%. The SP turned out to be 180 mmHg in [6], 168 mmHg in [10] and 174 mmHg in [12].
In the case of `O=C(NC(=O)c1ccccc1)NC1CCN(CCCC(=O)c2ccc(F)cc2)CC1`, the Fall was 43% in [1], 31% in experiment [2] and “Not significant” in [9]. The molecule also registered an SP in [12] of 184 mmHg.
`Cc1cccc(C)c1NC(=O)NC1CCN(CCCC(=O)c2ccccc2)CC1` showed an Activity in experiment [13] of less than 10.
With `O=C(Nc1ccccc1)NC1CCN(CCCC(=O)c2ccccc2)CC1`, the Fall was 31% in experiment [1], 24% in experiment [2] and “Not significant” in experiment [9]. This molecule came in with an Activity in experiment [13] of 39. In addition, the SP in [12] is 205 mmHg.
In experiment [13], `S=C(Nc1ccccc1)NC1CCN(CCc2c[nH]c3ccccc23)CC1` displayed an Activity of 21.
`Cc1cccc(NC(=O)NC2CCN(CCCC(=O)c3ccccc3)CC2)c1` came in with an Activity in [13] of 21.
In the case of `Cn1cc(CCN2CCC(NC(=O)NC(=O)c3ccccc3)CC2)c2ccccc21`, the values for the Fall in experiment [1], in experiment [2] and in [9] were 26%, 28% and “Not significant”, respectively. The molecule also registered an SP in [12] of 172 mmHg.
In the case of `O=C(Nc1ccc(Cl)c(Cl)c1)NC1CCN(CCCC(=O)c2ccccc2)CC1`, the values for the Fall in experiment [1], in experiment [2] and in experiment [17] were 35%, 35% and 18%, respectively. In [12], the SP stood at 169 mmHg.
On to `O=C(Nc1ccc(Cl)cc1)NC1CCN(CCCC(=O)c2ccccc2)CC1`, for which the Fall in experiment [1] was 30%; in experiment [2], 25%; in [9], “Not significant”. This molecule displayed an SP in experiment [12] of 200 mmHg.
For the molecule `O=C(NC(=O)c1ccccc1)NC1CCN(CCCC(=O)c2ccccc2)CC1`, the Fall in [1] was 21%; in [18], “Not significant”; in experiment [3] it was 26%; in experiment [4] it was 28%; in [5], “Not significant”; in experiment [8], “Not significant”. For the same molecule, the Fall result in experiment [9] is “Not significant”; in experiment [19] it was “Not significant”; in [11], 22%. Further, the SP in [6] was found to be 178 mmHg; in experiment [10], 173 mmHg; in [12] it was 169 mmHg.
As to `COc1ccc(NC(=O)NC2CCN(CCc3c[nH]c4ccccc34)CC2)cc1`, the Activity in [13] is 27.
Turning to `O=C(NC(=O)c1cccs1)NC1CCN(CCc2c[nH]c3ccccc23)CC1`, the Fall in [1] is 47%; in experiment [2] it was 38%; in experiment [3], 46%; in experiment [4] it was 43%; in experiment [5], “Not significant”; in experiment [7], 46%. Also, the Fall entry is “Not significant” in experiment [8], 50% in experiment [11] and 38% in experiment [16]. For the same molecule, the figures for the SP in [6], in [10] and in experiment [12] were 171 mmHg, 169 mmHg and 193 mmHg, respectively.
With `COc1ccccc1OCC(O)CN1CCC(NC(=O)Nc2ccccc2)CC1` (stereo not drawn), the Fall is 27% in [1], “Not significant” in experiment [19] and -27% in experiment [17]. The molecule also showed an SP in experiment [12] of 212 mmHg.
Regarding `NC(=O)NC1CCN(CCc2c[nH]c3ccccc23)CC1`, the Activity in [13] is 28.
The molecule `O=C(Nc1ccccc1)NC1CCN(CCc2c[nH]c3ccccc23)CC1` gave an Activity in [13] of 29.
Regarding `O=C(Nc1ccc(Cl)c(Cl)c1)NC1CCN(CCc2c[nH]c3ccccc23)CC1`, the Activity in experiment [13] was determined as 15.
In turn, `Cc1cccc(NC(=O)NC2CCN(CCc3c[nH]c4ccccc34)CC2)c1` returned an Activity in experiment [13] of 14.
As for `O=C(NC(=O)c1ccccc1)NC1CCN(CCc2c[nH]c3ccccc23)CC1`, the Fall is 49% in experiment [1]; “Not significant” in experiment [18]; 49% in experiment [2]; 48% in experiment [3]; 51% in experiment [4]; “Not significant” in experiment [5]. Moreover, the Fall in [15] is 21%; in experiment [11] it was 36%; in [16], 38%. In addition, the SP in [6] came to 171 mmHg; in experiment [10], 178 mmHg; in experiment [12], 179 mmHg. In addition, the Activity in [13] came to 48.
Regarding `O=C(Nc1ccccc1C(F)(F)F)NC1CCN(CCc2c[nH]c3ccccc23)CC1`, the Activity in [13] was less than 10.
Consider `O=C(Nc1ccc(Cl)cc1)NC1CCN(CCc2c[nH]c3ccccc23)CC1`, for which, in experiment [13], the Activity came to 21.
For `O=C(Nc1ccccc1C(F)(F)F)NC1CCN(CCCC(=O)c2ccccc2)CC1`, the values for the Fall in experiment [1], in experiment [2] and in experiment [9] were 20%, 20% and “Not significant”, respectively. This molecule also came in with an SP in [12] of 208 mmHg.
As to `O=C(NC1CCN(CCc2c[nH]c3ccccc23)CC1)c1ccccc1` [INDORAMIN], the Fall in experiment [1] was determined as 41%; in experiment [2], 45%; in experiment [3] it was 29%; in experiment [4], 25%; in [7] it was 31%; in [11], 33%. Moreover, the Fall in experiment [16] is 38%. For the same molecule, the Fall result in [20] and in experiment [8] was “inactive” in each case. Moreover, the SP in experiment [6] was found to be 178 mmHg; in experiment [10], 197 mmHg; in experiment [12], 198 mmHg. This molecule also returned an Activity in [13] of 38.
For `O=C(CCCN1CCC(NC(=S)NC(=O)c2ccccc2)CC1)c1ccccc1`, the results for the Fall in experiment [1], in experiment [2] and in experiment [9] were 36%, 32% and “Not significant”, respectively. In experiment [12], the SP worked out at 186 mmHg.
`O=C(Nc1cccc(C(F)(F)F)c1)NC1CCN(CCCC(=O)c2ccccc2)CC1`: the Fall entry in experiment [9], in experiment [14] and in [19] was “Not significant” each time. This molecule showed an SP in experiment [12] of 177 mmHg.

These data come from ChEMBL document CHEMBL1121617, “Antihypertensive ureidopiperidines” (1980).
